Rows were chosen to be rich in hits. Some 1.9% of all compounds tested hit in one or more screens of this group.
SUMO HTRF inh: inhibitors of in vitro SUMOylation cascade, primary screen, biochemical, HTRF, uHTS. HTRF SUMOylation assay, SAE1/SAE2 + UBC9. inhibition, % at 35 µM. hit rate 0.36% among 290,000; in the data active = inhibition above about 50%, passing the limit was not always enough
DNMT1 inh: human DNMT1 methyltransferase inhibitors, primary screen, biochemical, molecular beacon, fluorescence, HinP1I cleavage, uHTS | inhibition (reported as % activation of signal), % at 10 µM | hit rate 0.83% among 360,000 | DNA (cytosine-5)-methyltransferase 1 (Homo sapiens), P26358 | AID 588458, 2011; in the data active = inhibition above about 50%
STEP inh: STEP phosphatase inhibitors, primary screen, biochemical, fluorescence intensity, uHTS. recombinant STEP, OMFP fluorogenic substrate. inhibition, % at 20 µM. hit rate 0.25% among 360,000;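 active = inhibition at 20 µM, scaled per plate between control wells, above about 37%, limit read from the data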;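 also: 0% = DMSO with enzyme and substrate and 100% = substrate only without enzyme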
Target sequence (P54829 whole entry, looked up): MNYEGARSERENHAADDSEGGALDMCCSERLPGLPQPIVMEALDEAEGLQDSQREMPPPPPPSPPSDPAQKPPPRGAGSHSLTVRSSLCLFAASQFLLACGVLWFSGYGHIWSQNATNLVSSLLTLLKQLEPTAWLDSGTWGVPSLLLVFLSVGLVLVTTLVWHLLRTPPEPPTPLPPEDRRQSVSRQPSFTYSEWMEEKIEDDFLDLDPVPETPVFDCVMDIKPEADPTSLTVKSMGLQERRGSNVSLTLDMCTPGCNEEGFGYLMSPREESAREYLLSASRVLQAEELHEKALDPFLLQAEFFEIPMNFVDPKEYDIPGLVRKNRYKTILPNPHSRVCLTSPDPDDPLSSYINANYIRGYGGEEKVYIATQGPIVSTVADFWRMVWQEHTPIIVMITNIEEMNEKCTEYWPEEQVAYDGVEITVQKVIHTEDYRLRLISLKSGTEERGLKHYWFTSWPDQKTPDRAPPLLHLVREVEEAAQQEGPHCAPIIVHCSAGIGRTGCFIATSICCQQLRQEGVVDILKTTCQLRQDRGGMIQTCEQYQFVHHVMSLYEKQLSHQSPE
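Assay system: isolated STEP enzyme. Buffer or medium: pH 6.0 Bis-Tris with DTT and Tween 20. Also added: fluorogenic phosphatase substrate OMFP at 25 µM final. Dosing: 20 µM, 1% DMSO. Timing: 20 min reaction, room temperature, in the dark. Measured by: fluorescence intensity, excitation 480 nm, emission 540 nm. Evaluation: normalized % inhibition.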
Scp1 inh: Scp-1 phosphatase inhibitors, primary screen, biochemical, colorimetric, uHTS. Carboxy-terminal domain RNA polymerase II polypeptide A small phosphatase 1 (Homo …. Recombinant Scp1, phosphopeptide, malachite green phosphate absorbance. inhibition, % at 20 µM. hit rate 0.88% among 340,000. AID 493091, 2011;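 active = inhibition above about 50% at 20 µM, limit read from the data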;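 also: plate controls were DMSO wells with enzyme for no effect and wells lacking enzyme for full effect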
Target sequence (Q9GZU7 76-261 limits assumed): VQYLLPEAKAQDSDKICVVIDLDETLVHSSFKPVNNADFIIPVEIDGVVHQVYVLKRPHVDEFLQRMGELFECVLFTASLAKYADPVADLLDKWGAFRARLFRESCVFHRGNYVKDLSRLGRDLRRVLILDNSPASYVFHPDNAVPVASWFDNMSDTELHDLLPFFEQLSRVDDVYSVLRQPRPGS
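System: truncated SCP-1 phosphatase (76-261aa); medium: Tris acetate buffer pH 5.5 with MgCl2 and Tween-20; incubation: 45 min room-temperature reaction, 5 min colour, 30 min stabiliser; compound: single 20 µM dose, 1% DMSO; reagent: Phosphorylated 17-residue peptide substrate; read-out: % inhibition at 20 µM; technique: colorimetric free-phosphate detection, absorbance 630 nm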
LMPTP block: LMPTP phosphatase inhibitors, primary screen, biochemical, fluorescence intensity, uHTS; Low molecular weight phosphotyrosine protein phosphatase (Homo sapiens), P24666; recombinant LMPTP-A, OMFP fluorogenic substrate; inhibition, % at 20 µM; hit rate 0.22% among 360,000;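 active = compounds that cut the enzyme signal by at least half of the control window in the single-dose screen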;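 also: plate controls were DMSO wells with enzyme plus substrate for no effect and substrate without enzyme for full effect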
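Material: LMPTP-A; amount: 0.625 nM enzyme; doses: single 20 µM dose; times: reaction 50 min, room temperature, dark; technique: fluorescence intensity of OMFP turnover product; benchmarks: no-enzyme and uninhibited controls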
SUMO1 PPI mod: modulators of SUMO1 protein-protein interactions, primary screen, biochemical, uHTS. Small ubiquitin-related modifier 1 (Homo sapiens), P63165. SUMO1 binding to a labelled peptide, TR-FRET, 1 h. inhibition, % at 20 µM. hit rate 0.33% among 360,000; in the data active = inhibition above about 37%
Scp1 confirm: Scp-1 phosphatase inhibitors, retest, confirmation, biochemical, colorimetric, single concentration; shares compounds with Scp1 inh; recombinant SCP-1 catalytic domain, phosphate release, malachite green absorbance; inhibition, % at 20 µM; hit rate 61% among 2,500;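 also: plate controls were DMSO with enzyme for no effect and buffer wells lacking enzyme for full effect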
Scp-1 MG ctr: colorimetric readout interference by compounds, confirmation, artefact control for Scp-1 inhibitor project, biochemical, single concentration. shares compounds with Scp1 inh. Colorimetric interference counterscreen, malachite green absorbance 630 nm. apparent inhibition (interference), % at 20 µM. 2,500 tested, under 10 active;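 also: compounds added after enzyme reaction finished so only phosphate colour detection is probed; plate controls were DMSO wells with completed Scp-1 reaction for no effect and substrate wells lacking enzyme for full effect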
Scp-1 Tm shift: Scp-1 binding by thermal shift, confirmation, orthogonal assay for Scp-1 inhibitor project, biophysical, differential scanning fluorimetry; shares compounds with Scp1 inh; Recombinant SCP1, Sypro Orange thermal shift Tm; thermal shift relative to vanadate control, % at 40 µM; hit rate 25% among 1,500; AID 540329, 2011;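 active = substances whose mean melting-temperature shift, as a percentage of the reference inhibitor's shift, reaches about 5.3%, limit read from the data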;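 also: 0% = Tm of DMSO wells and 100% = Tm with sodium orthovanadate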
Starred values were filed as active, the others as inactive; · = no result given.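 The calls were made as follows, unless noted: active = inhibition of at least 30% at 20 µM; inactive = the rest.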

SMILES	SUMO HTRF inh	DNMT1 inh	STEP inh	Scp1 inh	LMPTP block	SUMO1 PPI mod	Scp1 confirm	Scp-1 MG ctr	others
O=C(O)c1ccc2c(c1)SC1=NS(=O)(=O)CCN12	18.6	2.7	1.5	-4.1	-1.0	-2.7	·	·
O=C(NCCS(=O)(=O)N1CCCCC1)c1ccc2c(c1)OCO2	·	2.3	3.0	-2.7	-1.8	-1.2	·	·
CCOc1ccccc1NC1=NC2CS(=O)(=O)CC2S1 (stereo not drawn)	4.0	0.7	-2.6	3.1	-1.2	-0.6	·	·
CC(=O)Nc1ccc(-n2nnnc2SCC(=O)Nc2cccc(NC(=O)c3ccco3)c2)cc1	7.8	-4.0	4.4	55.3*	0.1	30.5	30.2*	-5.4	Scp-1 Tm shift=2.6
O=C(CSc1nnc(Nc2ccccc2F)s1)NC(=O)CN1CCCC1=O	·	45.0	37.5	63.2*	11.9	7.8	57.4*	-7.9	Scp-1 Tm shift=-10.3
O=C(Nc1ccc(F)cc1)C(c1ccnc2ccccc12)N1CCN(C(=O)c2ccco2)CC1 (stereo not drawn)	·	·	·	·	-0.9	-2.5	·	·
Cc1ccc(C)c(NC(=O)C2CCCN2S(=O)(=O)c2ccc3c(c2)n(C)c(=O)c(=O)n3C)c1 (stereo not drawn)	9.0	4.6	-0.1	-6.6	-1.0	6.6	-6.2	-10.1
O=C(CN1C(=O)S/C(=C\c2ccc(O)c([N+](=O)[O-])c2)C1=O)Nc1ccc(N2CCOCC2)cc1	-13.4	-0.2	11.8	61.9*	22.1	-12.0	60.4*	-2.4	Scp-1 Tm shift=2.2
c1ccc(C2CCC(N3CCNCC3)CC2)cc1 (stereo not drawn)	-5.3	4.0	3.5	-9.1	-4.1	-3.1	·	·
O=C(O)c1cccc2c1C(=O)N(c1ccc3c(c1)Cc1ccccc1-3)C2=O	·	1.5	4.5	64.4*	-1.1	-21.1	60.2*	-17.0	Scp-1 Tm shift=-13.8
COc1cc(/C=C/c2cc[n+](C)cc2)ccc1OCC(=O)Nc1ccccc1	32.7	-4.8	-0.3	77.3*	-2.4	-55.7	89.0*	-6.0	Scp-1 Tm shift=-16.5
Cn1c(-c2ccccc2)c(Sc2ccccc2)c2cc(-c3ccc4[nH]ccc4c3)ccc21	·	·	·	·	2.1	-11.7	·	·
C[N+]1(CC(=O)OCCCc2ccccc2)CCCC1	-1.9	-1.1	-0.5	61.9*	-1.5	-3.1	82.4*	-18.6	Scp-1 Tm shift=-26.1
CC(C)N(C(=O)CSc1nnc(-c2ccc3c(c2)OCO3)n1C)C(C)C	6.2	0.2	-1.1	55.0*	0.5	-3.2	-23.7	-18.9
Nc1nn2c(-c3ccccc3)cc(=O)[nH]c2c1N=Nc1ccc(O)cc1	19.7	-25.0	10.8	-2.7	25.3	3.7	·	·
COC(=O)C1=C(C)N(c2ccc(C)c(C)c2)/C(=C/c2ccco2)C1=O	-8.0	28.4	2.0	58.9*	3.2	-13.6	19.9	-9.0
NC1=NC(=O)C(CC(=O)NCc2ccccc2)S1 (stereo not drawn)	23.1	4.4	0.0	3.1	-0.6	-4.8	-13.2	-9.0
CN(C)c1ccc(-c2csc(C(O)c3cccc(Cl)c3)n2)cc1 (stereo not drawn)	·	-13.7	-2.1	·	0.0	-2.5	·	·
CC1CCC(NCc2ccco2)CC1 (stereo not drawn)	19.4	4.5	-3.0	0.2	-1.8	-3.6	·	·
Cc1ccc(C(=O)O)cc1-c1ccc(/C=C2\SC(=O)N(CC(=O)Nc3ccccc3)C2=O)o1	84.9*	67.2*	5.0	72.7*	46.8	9.7	83.6*	-13.4	Scp-1 Tm shift=10.2*
Cc1ccc(-c2cc(C(=O)N/N=C/c3ccc(Cl)cc3)n[nH]2)o1	7.6	1.8	4.7	64.8*	2.1	-6.5	87.7*	-7.3	Scp-1 Tm shift=-11.5
C[N+]12CCCCC1[C@@H](CO)CCC2 (stereo partly drawn)	-9.0	1.0	0.8	54.9*	-0.3	-5.1	3.5	-8.2
O=C(COc1ccc(-n2cnnn2)cc1)Nc1cccc(Cl)c1Cl	25.9	49.1	11.1	69.0*	21.5	6.5	67.5*	-11.2	Scp-1 Tm shift=-17.4
COc1ccc(CN2CN(c3ccc(Cl)cc3)C(=O)N(n3cnnc3)C2)cc1	27.0	0.4	-4.5	-7.8	-2.1	0.1	·	·
O=C(Nc1ccccc1O)c1ccc2c(c1)C(=O)N(Cc1ccco1)C2=O	21.9	4.2	5.5	67.7*	17.5	-4.2	59.0*	-14.0	Scp-1 Tm shift=4.3
SMILES	SUMO HTRF inh	DNMT1 inh	STEP inh	Scp1 inh	LMPTP block	SUMO1 PPI mod	Scp1 confirm	Scp-1 MG ctr	others
Cc1ccn2cc(CCNC(=O)C3CC=CCC3C(=O)O)nc2c1 (stereo not drawn)	11.3	-1.4	-2.3	55.0*	-4.8	-3.6	-6.2	-4.6
Cc1ccc(CNC(=O)c2ccc3c(=O)c(O)c(-c4ccc(C)cc4)[nH]c3c2)cc1	48.0	34.4	1.8	55.8*	-3.9	-3.0	51.3*	-9.6	Scp-1 Tm shift=-4.6
COc1ccc(N(C(=O)COc2ccc(C)cc2)S(=O)(=O)c2ccc(C)cc2)cc1	-7.0	-1.1	0.0	-12.8	3.6	-2.1	·	·
CCOC(=O)CCn1nc(-c2ccc(Cl)cc2)cc1N	6.5	9.3	0.7	89.2*	1.5	2.8	-18.8	-15.6
NC(=O)CC(NC(=O)Cc1ccc(Br)cc1)c1ccc(NCCN2CCCC2)c([N+](=O)[O-])c1 (stereo not drawn)	15.7	1.1	1.2	-8.5	-0.6	-23.0	·	·
CCc1cccc(NC(=O)CCCn2c(=O)[nH]c3ccsc3c2=O)c1	-7.2	-1.1	-2.9	0.9	0.6	1.4	·	·
O=C(CN1C(=O)C2CCCCC2C1=O)Nc1ccccc1N1CCCC1 (stereo not drawn)	·	-0.1	1.4	62.3*	0.8	-0.8	-15.1	-12.0
Cc1ccccc1NC(=O)CN1C(=O)S/C(=C\c2ccc(-c3cc(C(=O)O)ccc3C)o2)C1=O	·	30.4	5.9	97.8*	47.5	11.2	68.9*	-15.8	Scp-1 Tm shift=-483.5
CCCN(CC(=O)Nc1ccc(Cl)cc1Cl)C(=O)CC(NC(C)=O)c1ccccc1 (stereo not drawn)	-3.5	-2.1	-0.1	-0.7	1.3	-6.3	·	·
CCCCNC(=O)C1C2C=CC(C2)C1C(=O)O (stereo not drawn)	-4.2	9.9	-1.9	2.6	-1.8	-0.2	·	·
COc1ccc(/C=N/NC(=O)c2nnn(-c3nonc3N)c2-c2cccc(OC)c2)cc1	4.3	-2.5	-3.1	-6.2	-0.7	4.5	·	·
O=C(NNS(=O)(=O)c1ccccc1)c1cc2cc3ccccc3nc2s1	-3.4	-0.1	1.3	-2.3	-0.3	1.3	·	·
Cc1cccc(C)c1NC(=O)CN(C)C(=O)c1ccc2nc[nH]c2c1	·	-1.2	-0.4	50.0*	1.3	11.8	55.0*	-7.1	Scp-1 Tm shift=-2.5
